For test [1], the system named is SH-SY5Y. Nature of the test: Neuroprotective activity against human SH-SY5Y cells assessed as reduction in K+-induced LDH release at 0.3 uM relative to control. It counts as functional. More on the design: scale not given: the % may be the effect or the level left. The procedure, abridged:
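SH-SY5Y neuroblastoma cells maintained in DMEM with 10% FCS at 37 °C in 5% CO2, used at passages 3–16. Cells treated before confluence in serum-free DMEM. Cell death from Ca2+ overload induced by 70 mM K+, read as LDH release. Compounds tested at 0.3 (unit as printed); nimodipine as reference. Means ± SEM, at least three cultures in quadruplicate.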

Test [2] relates to SH-SY5Y. Nature of the test: Neuroprotective activity against calcium overload-induced cell death in human SH-SY5Y cells at 0.3 uM in presence of K+ relative to control. It counts as functional. The procedure, abridged:
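SH-SY5Y cells (passages 3–16 after thawing) were grown in DMEM with 10% FCS, glutamine and penicillin/streptomycin at 37 °C in 5% CO2. They were treated with compound before confluence in serum-free DMEM and challenged with 70 mM K+. Read-out was the reduction in the increase of LDH released, relative to a drug-free control. Means ± SEM from at least three cultures in quadruplicate.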

Test [3] deals with SH-SY5Y. The test can be described thus: Neuroprotective activity against free radical-induced cell death in human SH-SY5Y cells at 0.3 uM in presence of H2O2 relative to control.
Test [4] deals with SH-SY5Y. Nature of the test: Neuroprotective activity against human SH-SY5Y cells assessed as reduction in H2O2-induced LDH release at 0.3 uM relative to control. Format: functional. On the set-up: scale not given: the % may be the effect or the level left. In general terms: LDH in the medium is a marker of cell lysis.
Test [5] concerns SH-SY5Y. Nature of the test: Blockade of high K+-induced increase in calcium uptake in human SH-SY5Y cells at 0.3 uM relative to control. Format: functional.

The structures appear in SMILES notation.

Consider `CCOC(=O)C1=C(C)NC(N)=C(C#N)C1c1ccncc1` (stereo not given), for which the Activity with SH-SY5Y [1] was determined as 70.5%; in the test with SH-SY5Y [2], 43.3%; with SH-SY5Y [3] it was 46.7%; in the test with SH-SY5Y [4], 66.7%; with SH-SY5Y [5] it was 32.6%.

For the molecule `Cc1ccc(C2C(C#N)=C(N)NC3=C2C(=O)CC(C)(C)C3)cc1` (stereo not given), the Activity with SH-SY5Y [1] was determined as 68.4%; in the test with SH-SY5Y [2] it was 44.4%; in the test on SH-SY5Y [3] it was 14.9%; with SH-SY5Y [4], 88.6%; with SH-SY5Y [5], 28.6%.

Regarding `CC1(C)CC(=O)C2=C(C1)NC(N)=C(C#N)C2c1ccncc1` (stereo not given), the Activity with SH-SY5Y [1] was determined as 71.4%; in the test on SH-SY5Y [2], 39.5%; with SH-SY5Y [3], 29.1%; with SH-SY5Y [4], 77.7%; in the test with SH-SY5Y [5], 50.4%.

Turning to `COc1ccc(C2C(C#N)=C(N)NC3=C2C(=O)CC(C)(C)C3)cc1` (stereo not given), the Activity is on record as 69.3% with SH-SY5Y [1]; 43.2% with SH-SY5Y [2]; 29% with SH-SY5Y [3]; 77.8% with SH-SY5Y [4]; 12.6% in the test with SH-SY5Y [5].

On to `CC1(C)CC(=O)C2=C(C1)NC(N)=C(C#N)C2c1ccc(F)cc1` (stereo not given), for which the Activity in the test on SH-SY5Y [1] worked out at 69.9%; in the test on SH-SY5Y [2] it was 42.3%; in the test on SH-SY5Y [3], 32.4%; with SH-SY5Y [4] it was 75.4%; in the test on SH-SY5Y [5], 63.9%.

As to `CCOC(=O)C1=C(C)NC(N)=C(C#N)C1c1ccc(OC)c(OC)c1` (stereo not given), the Activity was determined as 80.5% with SH-SY5Y [1]; 31.2% in the test with SH-SY5Y [2]; 40.8% in the test on SH-SY5Y [3]; 70.2% with SH-SY5Y [4]; 21.8% with SH-SY5Y [5].

In the case of `CC1(C)CC(=O)C2=C(C1)NC(N)=C(C#N)C2c1ccccc1` (stereo not given), the Activity with SH-SY5Y [1] is reported as 61.2%; in the test on SH-SY5Y [2], 54.7%; in the test with SH-SY5Y [3] it was 20.6%; in the test with SH-SY5Y [4] it was 84.2%; in the test on SH-SY5Y [5], 20.8%.

As for `CCOC(=O)C1=C(C)NC(N)=C(C#N)C1c1ccc([N+](=O)[O-])cc1` (stereo not given), the Activity in the test with SH-SY5Y [1] is reported as 68.9%; in the test with SH-SY5Y [2], 45.7%; with SH-SY5Y [3] it was 23.1%; in the test on SH-SY5Y [4], 83.4%; with SH-SY5Y [5], 17.6%.

In the case of `CCOC(=O)C1=C(C)NC(N)=C(C#N)C1c1ccccc1OC` (stereo not given), the Activity turned out to be 78.2% in the test on SH-SY5Y [1]; 31.5% in the test with SH-SY5Y [2]; 15% in the test with SH-SY5Y [3]; 88.4% with SH-SY5Y [4]; 24.3% with SH-SY5Y [5].

Regarding `CCOC(=O)C1=C(C)NC(N)=C(C#N)C1c1cccc(OC)c1` (stereo not given), the Activity with SH-SY5Y [1] is on record as 77.9%; in the test on SH-SY5Y [2], 32.1%; with SH-SY5Y [3] it was 27.7%; with SH-SY5Y [4], 86.1%; with SH-SY5Y [5] it was 25%.

On to `CCOC(=O)C1=C(C)NC(N)=C(C#N)C1c1cccc([N+](=O)[O-])c1` (stereo not given), for which the Activity with SH-SY5Y [1] was found to be 79.4%; in the test with SH-SY5Y [2], 30.3%; with SH-SY5Y [3], 21.2%; in the test with SH-SY5Y [4] it was 84.5%; with SH-SY5Y [5], 27.8%.

As to `CCOC(=O)C1=C(C)NC(N)=C(C#N)C1c1ccccc1` (stereo not given), the Activity in the test on SH-SY5Y [1] turned out to be 76.26%; with SH-SY5Y [2], 34.1%; with SH-SY5Y [3], 17.3%; with SH-SY5Y [4], 86.7%; with SH-SY5Y [5], 34.03%.

For `CCOC(=O)C1=C(C)NC(N)=C(C#N)C1c1ccc(F)cc1` (stereo not given), the Activity with SH-SY5Y [1] worked out at 72.8%; in the test on SH-SY5Y [2] it was 39.8%; in the test with SH-SY5Y [3] it was 24.7%; in the test on SH-SY5Y [4] it was 82.2%; with SH-SY5Y [5] it was 7.2%.

On to `CCOC(=O)C1=C(C)NC(N)=C(C#N)C1c1ccccc1C(F)(F)F` (stereo not given), for which the Activity in the test with SH-SY5Y [1] is recorded as 72.11%; in the test on SH-SY5Y [2] it was 40.2%; in the test with SH-SY5Y [3], 28.2%; with SH-SY5Y [4] it was 78.6%; in the test with SH-SY5Y [5], 30.4%.

As for `CCOC(=O)C1=C(C)NC(N)=C(C#N)C1c1cccnc1` (stereo not given), the Activity was found to be 70.5% in the test with SH-SY5Y [1]; 43.4% in the test on SH-SY5Y [2]; 21.2% with SH-SY5Y [3]; 84.5% with SH-SY5Y [4]; 14.1% in the test with SH-SY5Y [5].

As for `CCOC(=O)C1=C(C)NC(N)=C(C#N)C1c1ccc(-c2ccccc2)cc1` (stereo not given), the Activity in the test on SH-SY5Y [1] stood at 90.9%; with SH-SY5Y [2] it was 12.9%; in the test with SH-SY5Y [3], 26.2%; in the test with SH-SY5Y [4], 80.3%; in the test with SH-SY5Y [5], 23.9%.

Regarding `CCOC(=O)C1=C(C)NC(N)=C(C#N)C1c1ccc(OC)cc1` (stereo not given), the Activity was determined as 89.9% in the test with SH-SY5Y [1]; 14.4% with SH-SY5Y [2]; 31.3% with SH-SY5Y [3]; 77.7% in the test on SH-SY5Y [4]; 11.8% with SH-SY5Y [5].

Turning to `CCOC(=O)C1=C(C)NC(N)=C(C#N)C1c1ccc(C)cc1` (stereo not given), the Activity in the test with SH-SY5Y [1] was found to be 72.3%; in the test with SH-SY5Y [2] it was 40.8%; with SH-SY5Y [3], 42.4%; in the test on SH-SY5Y [4], 69.7%; in the test with SH-SY5Y [5], 16.9%.

Consider `CCOC(=O)C1=C(C)NC(N)=C(C#N)C1c1ccccc1[N+](=O)[O-]` (stereo not given), for which the Activity with SH-SY5Y [1] came to 71.11%; with SH-SY5Y [2], 42.6%; with SH-SY5Y [3], 1.6%; in the test with SH-SY5Y [4] it was 98.8%; in the test on SH-SY5Y [5] it was 16.1%.

With `COCCOC(=O)C1=C(C)NC(C)=C(C(=O)OC(C)C)C1c1cccc([N+](=O)[O-])c1` (stereo not given) [NIMODIPINE], the Activity with SH-SY5Y [1] is 75%; with SH-SY5Y [2], 35.9%; in the test on SH-SY5Y [3] it was 36.03%; with SH-SY5Y [4], 75.4%; with SH-SY5Y [5], 45.5%.

For the origin of these results see ChEMBL document CHEMBL1149813, “Synthesis of 6-amino-1,4-dihydropyridines that prevent calcium overload and neuronal death” (2008).
